{"source": "ChEMBL document CHEMBL5356984", "about": "(RSC Med Chem, 2023)", "key": {"[1]": {"system": "MCF7", "assay": "Effect on HSP70 level in human MCF7 cells at 5 to 20 uM incubated for 48 hrs by Western blot analysis", "type": "functional, cell-based", "conditions": "dose 5-20 µM", "procedure,_shortened": "(§1)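 Cells exposed 48 h (DMSO vehicle control); trypsinized, lysed in RIPA with phosphatase/protease inhibitors; 20 μg protein on SDS-PAGE, blotted, blocked 5% milk 1 h; primary antibodies 1:1000 overnight at 4 °C, GAPDH 1:10000 as loading control; HRP secondary 1:1000–1:5000; ECL detection.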"}, "[2]": {"system": "SK-BR-3", "assay": "Induction of apoptosis in human SK-BR-3 cells assessed as increase in cleaved pro-caspase-9 level at 10 to 20 uM incubated for 48 hrs by Western blot analysis", "type": "functional, cell-based", "conditions": "dose 10-20 µM", "procedure,_shortened": "as §1"}, "[3]": {"biological_target": "T1, Heat shock protein HSP90 (Homo sapiens, UniProt P07900+P08238)", "assay": "Inhibition of HSP90 in human MCF7 cells assessed as decrease in phosphorylated AKT level at 5 to 20 uM incubated for 48 hrs by Western blot analysis", "type": "cell-based", "conditions": "dose 5-20 µM", "procedure,_shortened": "(§2)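 MCF-7 or SKBr3 cells were exposed for 48 h, then trypsinised, PBS-washed and lysed in RIPA buffer with phosphatase and protease inhibitors. Cleared lysate (14 000 rpm, 4 °C, 15 min) was BCA-quantified, and 20 µg protein was run on SDS-PAGE and blotted. Blots were blocked in 5% milk, incubated with primary antibodies (1:1000) overnight at 4 °C, then HRP secondary, and developed by ECL. GAPDH (1:10000) was the loading control.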"}, "[4]": {"assay": "Metabolic stability in simulated gastric fluid", "type": "ADME", "conditions": "simulated gi fluid"}, "[5]": {"system": "MCF7", "assay": "Effect on AKT level in human MCF7 cells at 5 to 20 uM incubated for 48 hrs by Western blot analysis", "type": "functional, cell-based", "conditions": "dose 5-20 µM", "procedure,_shortened": "as §1"}, "[6]": {"system": "MCF7", "assay": "Effect on HSP70 level in human MCF7 cells at 10 uM incubated for 36 hrs by DAPI staining based immunofluorescence analysis", "type": "functional, cell-based", "procedure,_shortened": "(§3)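 Cells treated 36 h with DMSO vehicle control, then fixed with 4% paraformaldehyde 15 min, permeabilized with 0.2% Triton X-100 5 min, blocked with 3% BSA 15 min; primary antibody then fluorescent secondary antibody, each 1 h at room temperature; HSP70 green, HSF-1 red, nuclei DAPI; imaged by fluorescence microscopy.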"}, "[7]": {"system": "SK-BR-3", "assay": "Induction of apoptosis in human SK-BR-3 cells assessed as viable cells at 20 uM incubated for 36 hrs by Annexin V/PI staining based flow cytometry (reference value: 90.4 %)", "type": "functional", "conditions": "read-out: Activity"}, "[8]": {"system": "SK-BR-3", "assay": "Induction of apoptosis in human SK-BR-3 cells assessed as late apoptotic cells at 20 uM incubated for 36 hrs by Annexin V/PI staining based flow cytometry (reference value: 4.95 %)", "type": "functional"}, "[9]": {"system": "MCF7", "assay": "Induction of apoptosis in human MCF7 cells assessed as increase in cleaved PARP level at 10 to 20 uM incubated for 48 hrs by Western blot analysis", "type": "functional, cell-based", "conditions": "dose 10-20 µM", "procedure,_shortened": "as §1"}, "[10]": {"biological_target": "T1, Heat shock protein HSP90", "assay": "Inhibition of HSP90 in human SK-BR-3 cells assessed as decrease in phosphorylated AKT level at 5 to 20 uM incubated for 48 hrs by Western blot analysis", "type": "cell-based", "conditions": "dose 5-20 µM", "procedure,_shortened": "as §2"}, "[11]": {"system": "HCC1806", "assay": "Antiproliferative activity against human HCC1806 cells assessed as inhibition of cell viability measured after 48 hrs by MTT assay", "type": "functional, cell-based", "conditions": "HCC1806, 48 h", "procedure,_shortened": "(§4)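 MTT cell viability read-out; IC50 obtained by non-linear regression of concentration–response data; values are mean ± SD of three independent experiments.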"}, "[12]": {"assay": "Thermal stability of compound in boiling toluene at 120 degreeC at 1 mg/ml measured for approximately 12 hrs by HPLC analysis", "type": "physicochemical", "procedure,_shortened": "(§5)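 Compound at 1 mg mL−1 was heated in distilled boiling toluene at 120 °C for 0–24 h. Remaining percentage was measured by HPLC on a C18 column (5 µm, 4.6 × 250 mm) with MeOH/H2O gradients: 70→100% or 45→100% MeOH over 2–15 min, held at 100% to 20 min, then re-equilibrated.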"}, "[13]": {"assay": "Thermal stability of compound in boiling toluene at 120 degreeC at 1 mg/ml measured for 12 to 24 hrs by HPLC analysis", "type": "physicochemical", "conditions": "time 12-24 hrs", "procedure,_shortened": "as §5"}, "[14]": {"system": "SK-BR-3", "assay": "Induction of apoptosis in human SK-BR-3 cells assessed as necrotic cells at 5 uM incubated for 36 hrs by Annexin V/PI staining based flow cytometry (reference value: 1.89 %)", "type": "functional"}, "[15]": {"system": "MCF7", "assay": "Induction of apoptosis in human MCF7 cells assessed as early apoptotic cells at 20 uM incubated for 36 hrs by Annexin V/PI staining based flow cytometry (reference value: 1.13 %)", "type": "functional"}, "[16]": {"biological_target": "T1, Heat shock protein HSP90", "assay": "Inhibition of HSP90 (unknown origin) at C-terminal by AlphaScreen assay", "type": "protein assay", "procedure,_shortened": "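Modified AlphaScreen system measuring disruption of Cyp40 binding to recombinant HSP90 C-terminal domain; IC50 from two independent experiments.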"}, "[17]": {"system": "SK-BR-3", "assay": "Effect on HSF-1 level in human SK-BR-3 cells assessed as nuclear accumulation at 10 uM incubated for 36 hrs by DAPI staining based immunofluorescence analysis", "type": "functional, cell-based", "procedure,_shortened": "as §3"}, "[18]": {"system": "SK-BR-3", "assay": "Induction of apoptosis in human SK-BR-3 cells assessed as increase in cleaved pro-caspase-8 level at 10 to 20 uM incubated for 48 hrs by Western blot analysis", "type": "functional, cell-based", "conditions": "dose 10-20 µM", "procedure,_shortened": "as §1"}, "[19]": {"system": "SK-BR-3", "assay": "Induction of apoptosis in human SK-BR-3 cells assessed as early apoptotic cells at 10 uM incubated for 36 hrs by Annexin V/PI staining based flow cytometry (reference value: 2.73 %)", "type": "functional"}, "[20]": {"system": "SK-BR-3", "assay": "Effect on HSP70 level in human SK-BR-3 cells at 5 to 20 uM incubated for 48 hrs by Western blot analysis", "type": "functional, cell-based", "conditions": "dose 5-20 µM", "procedure,_shortened": "as §1"}, "[21]": {"system": "SK-BR-3", "assay": "Induction of apoptosis in human SK-BR-3 cells assessed as necrotic cells at 10 uM incubated for 36 hrs by Annexin V/PI staining based flow cytometry (reference value: 1.89 %)", "type": "functional"}, "[22]": {"biological_target": "T1, Heat shock protein HSP90", "assay": "Inhibition of HSP90 in human MCF7 cells assessed as decrease in HER2 level at 5 to 20 uM incubated for 48 hrs by Western blot analysis", "type": "cell-based", "conditions": "dose 5-20 µM", "procedure,_shortened": "as §2"}, "[23]": {"biological_target": "T1, Heat shock protein HSP90", "assay": "Inhibition of HSP90 in human SK-BR-3 cells assessed as decrease in AKT level at 5 to 20 uM incubated for 48 hrs by Western blot analysis", "type": "cell-based", "conditions": "dose 5-20 µM", "procedure,_shortened": "as §2"}, "[24]": {"system": "MCF7", "assay": "Induction of cell cycle arrest in human MCF7 cells assessed as accumulation of cells at G1 phase at 5 to 10 uM incubated for 36 hrs by PI staining based flow cytometry", "type": "functional", "conditions": "dose 5-10 µM", "procedure,_shortened": "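Following 36 h treatment (0, 5, 10 μM), trypsinized cells fixed overnight in 70% ethanol, treated with RNase (0.2 mg/mL) and PI (0.1 mg/mL) for 20 min, then analysed by flow cytometry for cell-cycle distribution; n = 3 versus control.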"}, "[25]": {"system": "SK-BR-3", "assay": "Induction of apoptosis in human SK-BR-3 cells assessed as increase in cleaved pro-caspase-3 level at 10 to 20 uM incubated for 48 hrs by Western blot analysis", "type": "functional, cell-based", "conditions": "dose 10-20 µM", "procedure,_shortened": "as §1"}, "[26]": {"system": "SK-BR-3", "assay": "Effect on HSP70 level in human SK-BR-3 cells at 10 uM incubated for 36 hrs by DAPI staining based immunofluorescence analysis", "type": "functional, cell-based", "procedure,_shortened": "as §3"}, "[27]": {"system": "BT-474", "assay": "Antiproliferative activity against human BT-474 cells assessed as inhibition of cell viability measured after 48 hrs by MTT assay", "type": "functional, cell-based", "conditions": "BT-474, 48 h", "procedure,_shortened": "as §4"}, "[28]": {"system": "MDA-MB-468", "assay": "Antiproliferative activity against human MDA-MB-468 cells assessed as inhibition of cell viability measured after 48 hrs by MTT assay", "type": "functional, cell-based", "conditions": "MDA-MB-468, 48 h", "procedure,_shortened": "as §4"}}, "note": "pIC50: −log10 of the molar value. The source made the active and inactive calls. The calls are words filed in the database; no cut-off is given here.", "data": [{"smiles": "CN1CCN(/C=C/C(=O)/C=C/c2cccc(O[Si](C)(C)C(C)(C)C)c2)CC1", "values": [{"measurement": "Activity", "setting": "[1]", "result": "inactive"}, {"measurement": "Activity", "setting": "[2]", "result": "Active"}, {"measurement": "inhibition", "setting": "[3]", "result": "Active"}, {"measurement": "Stability", "setting": "[4]", "result": "Unstable"}, {"measurement": "Activity", "setting": "[5]", "result": "inactive"}, {"measurement": "Activity", "setting": "[6]", "result": "inactive"}, {"measurement": "viability at 20 µM", "setting": "[7]", "result": 18.5, "unit": "%"}, {"measurement": "Activity", "setting": "[8]", "result": 30.7, "unit": "%"}, {"measurement": "Activity", "setting": "[9]", "result": "Active"}, {"measurement": "inhibition", "setting": "[10]", "result": "Active"}, {"measurement": "pIC50", "setting": "[11]", "result": 5.00}, {"measurement": "Stability", "setting": "[12]", "result": "Stable"}, {"measurement": "Stability", "setting": "[13]", "result": "Unstable"}, {"measurement": "Activity", "setting": "[14]", "result": 1.81, "unit": "%"}, {"measurement": "Activity", "setting": "[15]", "result": 3.58, "unit": "%"}, {"measurement": "IC50", "setting": "[16]", "result": 53.94, "unit": "µM"}, {"measurement": "Activity", "setting": "[17]", "result": "inactive"}, {"measurement": "Activity", "setting": "[18]", "result": "Active"}, {"measurement": "Activity", "setting": "[19]", "result": 3.01, "unit": "%"}, {"measurement": "Activity", "setting": "[20]", "result": "inactive"}, {"measurement": "Activity", "setting": "[21]", "result": 1.7, "unit": "%"}, {"measurement": "inhibition", "setting": "[22]", "result": "Active"}, {"measurement": "inhibition", "setting": "[23]", "result": "Active"}, {"measurement": "Activity", "setting": "[24]", "result": "Active"}, {"measurement": "Activity", "setting": "[25]", "result": "Active"}, {"measurement": "Activity", "setting": "[26]", "result": "inactive"}, {"measurement": "pIC50", "setting": "[27]", "result": 5.04}, {"measurement": "pIC50", "setting": "[28]", "result": 5.09}]}]}
